Bioassay records: PubChem BioAssay, several laboratories
An excerpt weighted towards active compounds, which were near 1.9% of everything screened.
Hck Nef HTS: inhibitors of human Hck kinase activated by Nef; 220,000 compounds, 0.68% hits; Recombinant Hck-YEEI plus Nef, Z-Lyte FRET kinase assay; inhibition, % at 20 µM; P08631;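 active = Hck-Nef kinase inhibition above about 50%, limit read from the data; inactive = inhibition below that limit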
RanGTP-Impb inh: disruptors of Ran-importin-beta complex formation – biochemical, FRET, CFP-Ran, YFP-importin-beta, homogeneous, primary screen; AID 2216; inhibition, % (concentration not given with the values); cell-free CFP-Ran/YFP-importin-beta FRET ratio; 300,000 compounds, 1.1% hits;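 active = more than half of the replicate wells show a fall in the fluorescence ratio signal beyond about 16%, limit read from the data, passing the limit was not always enough; inconclusive = exactly half of the replicate wells pass the set limit; inactive = fewer than half of replicates pass the limit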
Runt-CBFb FRET: inhibitors of human RUNX1 Runt domain binding to CBFb. Cerulean-Runt/Venus-CBFb FRET ratio 530/480, 1 h. inhibition, % at 20 µM. 220,000 compounds, 0.46% hits;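 active = inhibition over about 50% at 20 µM in the single-dose screen, limit read from the data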
Target sequence (Q01196 whole entry, looked up, the tested form may be a part): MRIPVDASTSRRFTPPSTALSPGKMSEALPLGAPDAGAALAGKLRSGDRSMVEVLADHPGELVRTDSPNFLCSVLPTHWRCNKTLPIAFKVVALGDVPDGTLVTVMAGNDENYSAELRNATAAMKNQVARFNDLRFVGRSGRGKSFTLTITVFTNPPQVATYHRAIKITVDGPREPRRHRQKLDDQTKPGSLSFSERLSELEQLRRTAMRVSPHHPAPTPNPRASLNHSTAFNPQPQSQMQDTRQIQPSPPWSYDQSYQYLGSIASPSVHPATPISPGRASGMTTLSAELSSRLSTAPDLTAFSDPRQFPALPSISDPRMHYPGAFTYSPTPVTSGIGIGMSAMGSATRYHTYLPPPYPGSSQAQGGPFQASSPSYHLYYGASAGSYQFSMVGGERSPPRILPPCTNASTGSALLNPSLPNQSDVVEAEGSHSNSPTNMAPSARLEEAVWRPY
Target sequence (Q13951 whole entry, looked up, the tested form may be a part): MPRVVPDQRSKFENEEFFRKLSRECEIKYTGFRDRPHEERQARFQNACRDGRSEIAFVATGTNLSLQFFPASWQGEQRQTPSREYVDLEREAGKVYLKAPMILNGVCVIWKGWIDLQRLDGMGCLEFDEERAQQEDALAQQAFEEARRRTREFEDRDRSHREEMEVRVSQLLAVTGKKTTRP
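Assay system: Cerulean-Runt domain fusion protein, energy donor; Signal: fluorescence energy transfer, 422 nm excitation, 530/480 nm emission; Timing: 1 h compound exposure, room temperature; Control set: unlabeled CBFb; Medium: Tris buffer pH 7.5 with salts and BSA; Compound: single test concentration of 20 µM, 1% DMSO final; Probe or stimulus: Venus-CBFb 100 nM.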
Runt-SMMHC FRET: blocks binding of human RUNX1 Runt domain to CBFb-SMMHC; Q01196+Q13951; Cerulean-Runt/Venus-CBFb-SMMHC FRET ratio 530/480, 1 h; inhibition, % at 20 µM; 220,000 compounds, 0.74% hits;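 active = mean inhibition across duplicate retests at 20 µM reaching about 50%, limit read from the data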;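 note: inhibitors lower the FRET ratio by blocking Runt binding to CBFb-SMMHC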
Hck Nef conf: Hck-Nef kinase inhibition, confirmation; shares compounds with Hck Nef HTS; Recombinant Hck-YEEI:Nef, Z-Lyte FRET kinase assay; calls only at 10 µM; 1,300 compounds, 28% hits; AID 463188;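 active = average inhibition of at least 50%, with Z-scores no higher than 3 in both the phospho-tyrosine peptide and fluorescence counterscreens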
Numbers stand for hits; n = inactive; u = inconclusive; x = no result given; + = active, no number.

SMILES	Hck Nef HTS	RanGTP-Impb inh	Runt-CBFb FRET	Runt-SMMHC FRET	Hck Nef conf
COCCNc1nc(-c2cc(C)n(CCc3ccc(OC)cc3)c2C)cs1	50.7	n	x	n	n
Clc1cccc(Cl)c1CNc1ccc(N2CCCC2)cc1	70.6	n	n	n	n
Cc1ccc(C)n1Cc1ccc(C(=O)O)cc1	73.9	x	n	n	n
O=C(N/N=C\c1ccc(F)cc1)c1ccc(Cn2cc(Br)c([N+](=O)[O-])n2)o1	62	n	n	n	+
COc1ccc(/C(C)=N/NC(=O)CNC(=O)c2cccnc2)c(OC)c1	x	n	x	x	x
COc1ccc(C(=O)NC2CC2)cc1OC1CCN(C(C)CSC)CC1 (stereo unspecified)	x	n	x	x	x
CCc1cc(=O)oc2cc3occ(-c4ccc(OC)c(F)c4)c3cc12	58	n	n	n	n
Cc1ccc(NC(=O)CN(C)Cc2nc3c(Br)cc(Br)cc3c(=O)[nH]2)cc1	73.9	n	n	n	+
Cc1ccc(-n2nc(C(=O)O)c(O)cc2=O)cc1	n	n	n	n	x
O=C(CSc1nnc(-c2cccnc2)o1)Nc1nccs1	x	n	x	x	x
CC(C)c1ccc(S(=O)(=O)c2cc3cc(Br)ccc3oc2=O)cc1	n	n	n	n	x
COc1ccc(CN(C)C(=O)c2cccc(C(=O)N(C)Cc3ccc(OC)cc3)c2)cc1	x	n	x	x	x
O=C(Nc1cnn(Cc2ccc(F)cc2)c1)c1cnn2c(C(F)F)cc(-c3ccccc3)nc12	88.0	n	n	n	n
CCOC(=O)CSC(=S)NC(=O)c1ccc(OC)cc1	56.9	n	n	n	n
COc1cc2oc(-c3ccc(O)cc3)cc(=O)c2c(OC)c1O	n	n	n	n	x
O=c1[nH]ncc(N/N=C\c2cccs2)c1Cl	59	x	n	n	+
CN(C(=O)COC(=O)Cn1c(C(F)(F)F)nc2ccccc21)c1c(N)n(Cc2ccccc2)c(=O)[nH]c1=O	x	n	x	x	x
Cc1c2c(n3c(nc4ccccc43)c1C#N)N(c1ccccc1)CC2	n	x	n	79.2	x
CC1(C)Cc2nc(N3CCOCC3)c(C#N)cc2CO1	n	n	n	n	x
CCn1c(C)c(C(C)=O)c(N2CCN(c3cccc(Cl)c3)CC2)nc1=S	n	28.5	n	n	x
CCc1sc(/C=C(/C#N)C(N)=S)cc1[N+](=O)[O-]	63.2	x	n	n	n
O=c1cc(-c2ccccc2)c2cc(Cl)c(O)c(CN3CCOCC3)c2o1	n	n	n	n	x
O=C(O)c1cc(-c2c[nH]c3ccccc23)nc2cc3ccccc3cc12	n	n	n	n	x
CCCc1cc(=O)oc2cc(C)cc(OC(C)C(=O)NCCCn3ccnc3)c12 (stereo unspecified)	x	n	x	x	x
COc1ccc(CCn2c(=N)c(C(=O)NCC3CCCO3)cc3c(=O)n4ccccc4nc32)cc1 (stereo unspecified)	x	n	x	x	x
SMILES	Hck Nef HTS	RanGTP-Impb inh	Runt-CBFb FRET	Runt-SMMHC FRET	Hck Nef conf
CC(C)[C@H](CO)Nc1nc(NCc2ccc(S(N)(=O)=O)cc2)c2ncn(C(C)C)c2n1	n	n	n	n	x
NC(=O)c1c(NC(=O)Cn2nc(C(=O)O)c3ccccc3c2=O)sc2c1CCC2	91	u	n	n	n
CC(C)[C@H](CO)Nc1nc(Nc2ccc(Cl)c(C(=O)O)c2)c2ncn(C(C)C)c2n1	65.4	n	n	n	+
CCOc1ccccc1C(=O)Nc1ccc2nc(N3CCN(c4ncccn4)CC3)cc(C)c2c1	63.8	x	x	x	+
CCc1noc(C)c1C(=O)Nc1cc(Cl)ccc1N1CCCC1	x	n	x	x	x
Cc1c(O)ccc2c(CN(C)Cc3ccccc3)cc(=O)oc12	n	22.7	n	81.2	x
COc1cc(C=O)ccc1Oc1nc(Nc2ccc(F)cc2F)nc(N2CCOCC2)n1	n	n	n	n	x
Cc1ccc(NC(=O)N2CCCC2C(=O)NCc2ccc(Cl)cc2)cc1 (stereo unspecified)	x	n	x	x	x
Cc1ccc(Cn2c(=N)c(C(=O)NCC3CCCO3)cc3c(=O)n4cccc(C)c4nc32)cc1 (stereo unspecified)	x	n	x	x	x
NC(=O)c1ccsc1NC(=O)C1CC1	75	n	n	n	+
CC(=O)N1CC=C2C(C#N)=C(N)C(C#N)(C#N)C(CCc3ccccc3)C2C1 (stereo unspecified)	n	n	n	n	x
c1ccc(Nc2ccnc(Nc3ccccc3)n2)cc1	100.5	n	n	n	+
CCn1nc(C)c(NC(=O)/C=C/c2ccc(OC)c(COc3ccc(Cl)cc3Br)c2)c1C	98.7	n	n	n	n
